Experimental data reported in ChEMBL document CHEMBL1151831, “Acylated iridoids with cytotoxicity from Valeriana jatamansi” (J Nat Prod, 2009).

Tests used:
Assay type in all cases: functional, cell-based
A549 = test: Cytotoxicity against human A549 cells after 24 hrs by MTT assay; details: A549, 24 h
Summary of the method: (§1)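 Human cancer lines from ATCC, seeded at 3000 cells per well and exposed 24 h later to a range of concentrations for 24 h. MTT was then added, plates were incubated a further 24 h, and viability was read as absorbance at 570 nm. IC50 values were calculated from the readings.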

HCT-8 = test: Cytotoxicity against human HCT8 cells after 24 hrs by MTT assay; details: HCT-8, 24 h; summary of the method: as §1
Bel-7402 = test: Cytotoxicity against human Bel7402 cells after 24 hrs by MTT assay; details: Bel-7402, 24 h; summary of the method: as §1
[1] = Cytotoxicity against human PC3M cells after 24 hrs by MTT assay; details: PC-3M; summary of the method: as §1

| SMILES | IC50 (A549) | IC50 (HCT-8) | IC50 (Bel-7402) | IC50 [1] |
| --- | --- | --- | --- | --- |
| CC(=O)O[C@H]1C[C@@H]2C(COC(=O)CC(C)C)=CO[C@@H](OC(=O)CC(C)C)[C@@H]2[C@@]1(O)COC(=O)CC(C)(C)OC(C)=O [JATAMANVALTRATE F] | > 10 µM | > 10 µM | 8.8 µM | 4.3 µM |
| CC(=O)OC[C@]1(O)[C@H]2[C@H](OC(=O)CC(C)C)OC=C(COC(=O)C(OC(=O)CC(C)C)C(C)C)[C@@]2(O)C[C@@H]1O (stereo partly specified) [VALERIOTRIATE B] | > 10 µM | > 10 µM | > 10 µM | 3.9 µM |
| COC[C@@]1(O)[C@@H](OC(C)=O)C[C@]2(O)C(COC(=O)C(OC(=O)CC(C)C)C(C)C)=CO[C@@H](OC(=O)CC(C)C)[C@H]12 (stereo partly specified) [JATAMANVALTRATE E] | > 10 µM | 9.7 µM | 8.5 µM | > 10 µM |
| CC(=O)OCC1=CO[C@@H](OC(=O)CC(C)C)[C@H]2C1=C[C@H](OC(=O)CC(C)C)[C@]21CO1 [VALTRATE] | 3.7 µM | 1.8 µM | 6.1 µM | 1.6 µM |
| CC(=O)O[C@H]1C[C@]2(O)C(COC(=O)C(OC(=O)CC(C)C)C(C)C)=CO[C@@H](OC(=O)CC(C)C)[C@@H]2[C@@]1(O)COC(=O)c1ccccc1O (stereo partly specified) [JATAMANVALTRATE D] | > 10 µM | 4.5 µM | 9.7 µM | 3.8 µM |
| CC(=O)OCC1=CO[C@@H](OC(=O)CC(C)C)[C@H]2C1=C[C@H](OC(=O)CC(C)C)[C@]2(O)CO [JATAMANVALTRATE K] | > 10 µM | > 10 µM | 7.1 µM | 5 µM |
| CC(=O)OCC1=CO[C@@H](OC(=O)CC(C)C)[C@H]2C1=C[C@H](OC(=O)CC(C)C)[C@]2(O)COC(C)=O | 8.6 µM | > 10 µM | > 10 µM | > 10 µM |
| CC(=O)O[C@H]1C[C@]2(O)C(COC(=O)C(OC(=O)CC(C)C)C(C)C)=CO[C@@H](OC(=O)CC(C)C)[C@@H]2[C@@]1(O)COC(=O)C(OC(=O)CC(C)C)C(C)C (stereo partly specified) [VALERIOTETRATE A] | > 10 µM | 8.2 µM | 9.9 µM | 3.1 µM |
| CC(=O)OCC1=CO[C@@H](OC(=O)CC(C)C)[C@H]2C1=C[C@H](O)[C@]2(O)COC(=O)CC(C)C [JATAMANVALTRATE J] | > 10 µM | > 10 µM | > 10 µM | 5.8 µM |
| CC(=O)OC[C@]1(O)[C@H]2[C@H](OC(=O)CC(C)C)OC=C(COC(=O)CC(C)C)[C@H]2C[C@@H]1OC(C)=O [DIDROVALTRATE ACETOXY HYDRIN] | 3 µM | 2.6 µM | 4.4 µM | 1.6 µM |
| CC(=O)O[C@H]1C[C@@H]2C(COC(=O)CC(C)C)=CO[C@@H](OC(=O)CC(C)C)[C@@H]2[C@@]1(O)CO [JATAMANVALTRATE H] | > 10 µM | > 10 µM | > 10 µM | 5.2 µM |
| CC(=O)OC[C@]1(O)[C@H]2[C@H](OC(=O)CC(C)C)OC=C(COC(=O)CC(C)C)[C@H]2C[C@@H]1O [JATAMANVALTRATE G] | > 10 µM | > 10 µM | 5.9 µM | 5.6 µM |
| CC(=O)OC[C@@]1(O)[C@@H](OC(C)=O)C[C@]2(O)C(COC(=O)C(OC(=O)CC(C)C)C(C)C)=CO[C@@H](OC(=O)CC(C)C)[C@H]12 (stereo partly specified) [JATAMANVALTRATE C] | > 10 µM | > 10 µM | > 10 µM | > 10 µM |
| CC(=O)O[C@H]1C[C@@H]2C(COC(=O)CC(C)C)=CO[C@@H](OC(=O)CC(C)C)[C@@H]2[C@@]12CO2 [DIDROVALTRATE] | > 10 µM | 6.6 µM | 7.5 µM | 3.8 µM |
| CC(=O)O[C@H]1C[C@]2(O)C(COC(=O)C(OC(=O)CC(C)C)C(C)C)=CO[C@@H](OC(=O)CC(C)C)[C@@H]2[C@@]12CO2 (stereo partly specified) | 7.4 µM | 2.5 µM | 4 µM | 1.9 µM |
| CC(=O)O[C@H]1C[C@]2(O)C(COC(=O)C(OC(=O)CC(C)C)C(C)C)=CO[C@@H](OC(=O)CC(C)C)[C@@H]2[C@@]1(O)COC(=O)CC(C)(C)OC(C)=O (stereo partly specified) [JATAMANVALTRATE A] | > 10 µM | > 10 µM | > 10 µM | 5.3 µM |
| CC(=O)O[C@H]1C[C@]2(O)C(COC(=O)C(OC(=O)CC(C)C)C(C)C)=CO[C@@H](OC(=O)CC(C)C)[C@@H]2[C@@]1(O)COC(=O)CC(C)C (stereo partly specified) [JATAMANVALTRATE B] | > 10 µM | 6.2 µM | > 10 µM | 3.9 µM |
| CC(C)CC(=O)OC(C(=O)OCC1=CO[C@@H](OC(=O)CC(C)C)[C@@H]2[C@@]3(CO3)[C@@H](O)C[C@]12O)C(C)C (stereo partly specified) [JATAMANVALTRATE L] | > 10 µM | > 10 µM | 7.6 µM | 3.4 µM |
| CC(=O)O[C@H]1C[C@]2(O)C(COC(=O)CC(C)C)=CO[C@@H](OC(=O)CC(C)C)[C@@H]2[C@@]12CO2 | 7 µM | 1.5 µM | 2.3 µM | 2.2 µM |
| CCOCC1=CO[C@@H](OC(=O)CC(C)C)[C@@H]2[C@@]3(CO3)[C@@H](OC(C)=O)C[C@]12O [JATAMANVALTRATE M] | > 10 µM | > 10 µM | > 10 µM | 6.3 µM |
| CC(=O)O[C@H]1C=C2C(COC(=O)CC(C)C)=CO[C@@H](OC(=O)CC(C)C)[C@@H]2[C@@]1(O)COC(=O)c1ccccc1O [JATAMANVALTRATE I] | > 10 µM | 9.7 µM | > 10 µM | 3.9 µM |
| CC(=O)OCC1=CO[C@@H](OC(=O)CC(C)C)[C@H]2C1=C[C@H](OC(=O)CC(C)(C)OC(C)=O)[C@]21CO1 [ACEVALTRATE] | 2.9 µM | 1 µM | 1.7 µM | 1.4 µM |
| CC(=O)O[C@H]1C(=O)[C@@]2(C)[C@H]([C@H](OC(=O)c3ccccc3)[C@]3(O)C[C@H](OC(=O)[C@H](O)[C@@H](NC(=O)c4ccccc4)c4ccccc4)C(C)=C1C3(C)C)[C@]1(OC(C)=O)CO[C@@H]1C[C@@H]2O [PACLITAXEL] | 0.0052 µM | – | 0.095 µM | 0.027 µM |
